Results from ChEMBL document CHEMBL2203053, “DNA binding acridine-thiazolidinone agents affecting intracellular glutathione” (Bioorg Med Chem, 2012).
One block for each compound: values may come before it. Calls of active or inactive are those of the source. The calls are words filed in the database; no cut-off is given here.

What was measured:
HL-60 [1] = assay: Drug uptake in human HL60 cells at 5 uM after 4 hrs by Hoechst staining based fluorescence microscopy; assay type: ADME, cell-based; conditions: hl-60, 4 h
Summary of the method: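 HL-60 cells were exposed to 5 µM for 4 h at 37 °C, 5% CO₂, then washed in PBS. Intrinsic blue fluorescence was viewed by optical and fluorescence microscopy. Untreated control cells were stained with Hoechst 33342 (10 µM, 10 min).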

Nucleic Acid [2] = assay: Ratio of daunomycin K to compound K for calf thymus DNA by spectrofluorimetry based McGhee von Hippel method; assay type: nucleic-acid assay; conditions: Bos taurus
HL-60 [3] = assay: Cytotoxicity against BSO pretreated human HL60 cells assessed as cell viability at 1.5 uM treated 6 hrs after BSO addition measured after 48 hrs by trypan blue exclusion assay; assay type: functional, cell-based
Summary of the method: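 HL-60 cells were pretreated 6 h with L-buthionine-sulfoximine (10 µM), then exposed to 1.5, 3.0 or 1.0 µM compound for 48 h. Viable cells were counted by trypan blue staining and expressed as percentage of all cells.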

HL-60 [4] = assay: Cytotoxicity against human HL60 cells after 72 hrs using trypan blue exclusion staining by DCC method; assay type: functional, cell-based; conditions: HL-60, 72 h
Summary of the method: (§1)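 For trypan blue dye-exclusion direct cell counting, HL-60 cells were seeded at 1 × 10⁵ cells/mL. Compound at 0–10 µM, or 1% DMSO control, was added after 24 h. Viable counts were taken after 24, 48 and 72 h. IC50 (50% inhibition of viability) came from growth curves, as mean ± S.D., n = 3.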

Nucleic Acid [5] = assay: Ratio of proflavine K to compound K for calf thymus DNA by spectrofluorimetry based McGhee von Hippel method; assay type: nucleic-acid assay; conditions: Bos taurus
HL-60 [6] = assay: Cytotoxicity against human HL60 cells after 48 hrs using trypan blue exclusion staining by DCC method; assay type: functional, cell-based; conditions: HL-60, 48 h; summary of the method: as §1
HL-60 [7] = assay: Decrease in intracellular glutathione level in human HL60 cells at 2 uM after 24 hrs by spectrophotometric analysis; assay type: functional, cell-based
HL-60 [8] = assay: Cytotoxicity against human HL60 cells after 72 hrs by MTT assay; assay type: functional, cell-based; conditions: HL-60, 72 h
Summary of the method: (§2)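 HL-60, L1210 and A2780 cells were grown in RPMI 1640 with 10% FBS, penicillin and streptomycin at 37 °C, 5% CO₂; HL-60 and A2780 medium also had 2 mM glutamine. Cells were exposed to 0–30 µM for 48 or 72 h. Viability was read by MTT microculture tetrazolium assay and IC50 was determined.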

L1210 [9] = assay: Cytotoxicity against mouse L1210 cells after 48 hrs by MTT assay; assay type: functional, cell-based; conditions: L1210, 48 h; summary of the method: as §2
HL-60 [10] = assay: Cytotoxicity against human HL60 cells after 48 hrs by MTT assay; assay type: functional, cell-based; conditions: HL-60, 48 h; summary of the method: as §2
Nucleic Acid [11] = assay: Binding affinity to calf thymus DNA assessed as binding constant by spectrofluorimetry based McGhee von Hippel method; assay type: nucleic-acid assay; conditions: Bos taurus
Summary of the method: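 Fluorescence titration used compound at 26.7 µM in 0.01 M Tris buffer (pH 7.4, 24 °C). ctDNA was added stepwise from 0 to 32 µM bp at 2 µM intervals until spectra stopped changing. Excitation was 384 nm and emission was read at 410–470 nm. Binding constant K was derived by the McGhee–von Hippel method from Scatchard plot data.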

A2780 [12] = assay: Drug uptake in human A2780 cells at 5 uM after 4 hrs by Hoechst staining based fluorescence microscopy; assay type: ADME, cell-based; conditions: a2780, 4 h
Nucleic Acid [13] = assay: Binding affinity to calf thymus DNA assessed as hypochromicity at 25 uM by UV-visible spectrophotometry; assay type: nucleic-acid assay; conditions: Bos taurus
Summary of the method: (§3)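 Absorption spectra were taken in 0.01 M Tris buffer, pH 7.4. Compounds were diluted from DMSO stock to a final 25 µM. Sonicated calf thymus DNA in TE buffer was added at 0–30 µM bp, with concentration set by A260. Shift of λmax (free vs bound) and % hypochromicity were recorded.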

HL-60 [14] = assay: Decrease in intracellular glutathione level in human HL60 cells at 2 uM after 2 hrs by spectrophotometric analysis; assay type: functional, cell-based
Nucleic Acid [15] = assay: Ratio of acridine orange K to compound K for calf thymus DNA by spectrofluorimetry based McGhee von Hippel method; assay type: nucleic-acid assay; conditions: Bos taurus
A2780 [16] = assay: Cytotoxicity against human A2780 cells after 48 hrs by MTT assay; assay type: functional, cell-based; conditions: A2780, 48 h; summary of the method: as §2
Nucleic Acid [17] = assay: Binding affinity to calf thymus DNA assessed as bathochromic shift at 25 uM by UV-visible spectrophotometry; assay type: nucleic-acid assay; conditions: Bos taurus; summary of the method: as §3
HL-60 [18] = assay: Induction of necrosis in human HL60 cells assessed as cell shrinking at 5 uM after 24 hrs by propidium iodide staining based fluorescence microscopy; assay type: functional
L1210 [19] = assay: Cytotoxicity against mouse L1210 cells after 72 hrs by MTT assay; assay type: functional, cell-based; conditions: L1210, 72 h; summary of the method: as §2
A2780 [20] = assay: Cytotoxicity against human A2780 cells after 72 hrs by MTT assay; assay type: functional, cell-based; conditions: A2780, 72 h; summary of the method: as §2
Nucleic Acid [21] = assay: Binding affinity to calf thymus DNA assessed as melting temperature at 5 uM at pH 7.1 by thermal denaturation assay; assay type: nucleic-acid assay; conditions: Bos taurus

- Drug uptake (HL-60 [1]): Active
- Ratio (Nucleic Acid [2]): 10
- Ratio (Nucleic Acid [5]): 10
- K (Nucleic Acid [11]): 2.21 ×10⁶ /M
- Drug uptake (A2780 [12]): Active
- Activity (Nucleic Acid [13]): 26.3%
- Ratio (Nucleic Acid [15]): 10
- Activity (Nucleic Acid [17]): Active
- Tm (Nucleic Acid [21]): 75 °C
SMILES: CCC(C)N1C(=O)/C(=C/C(=O)OC)S/C1=N\c1c2ccccc2nc2ccccc12 (configuration not stated)
- Activity (HL-60 [3]): Active
- IC50 (HL-60 [4]): 1700 nM
- IC50 (HL-60 [6]): 2000 nM
- Activity (HL-60 [7]): Active
- IC50 (HL-60 [8]): 2100 nM
- IC50 (L1210 [9]): 3.3 µM
- IC50 (HL-60 [10]): 3.4 µM
- Activity (HL-60 [14]): Active
- IC50 (A2780 [16]): 20.8 µM
- Activity (HL-60 [18]): Active
- IC50 (L1210 [19]): 7.5 µM
- IC50 (A2780 [20]): 12.6 µM

- K (Nucleic Acid [11]): 7.09 ×10⁵ /M
SMILES: COc1cccc2c1C(=O)c1c(O)c3c(c(O)c1C2=O)C[C@@](O)(C(C)=O)C[C@@H]3O[C@H]1C[C@H](N)[C@H](O)[C@H](C)O1
